Source: ChEMBL document CHEMBL1250451, “Mechanistic insights into a Ca2+-dependent family of alpha-mannosidases in a human gut symbiont” (Nat Chem Biol, 2010)

Tests used:
Assay type in all cases: protein assay
[1] = substrate: O=[N+]([O-])c1ccc(O[C@H]2O[C@H](CO)[C@@H](O)[C@H](O)[C@@H]2O)cc1; assay: (§1) Activity of Bacteroides thetaiotaomicron GH92 alpha-mannosidase GH92 alpha-mannosidase 3962 assessed as mannose release after 16 hrs by HPLC
[2] = substrate: OC[C@H]1O[C@H](O[C@H]2[C@@H](O)[C@H](O)[C@@H](CO)O[C@@H]2O)[C@@H](O)[C@@H](O)[C@@H]1O; assay: as §1
[3] = substrate: O=[N+]([O-])c1ccc(O[C@H]2O[C@H](CO)[C@@H](O)[C@H](O)[C@@H]2O)cc1; assay: (§2) Ratio of Kcat to Km for Bacteroides thetaiotaomicron GH92 alpha-mannosidase GH92 alpha-mannosidase 3962 assessed as mannose release after 16 hrs by HPLC
[4] = substrate: OC[C@H]1O[C@H](O[C@H]2[C@@H](O)[C@H](O)[C@@H](CO)O[C@@H]2O)[C@@H](O)[C@@H](O)[C@@H]1O; assay: as §2
[5] = substrate: OC[C@H]1O[C@H](O[C@H]2[C@H](O)[C@H](O)[C@@H](O)O[C@@H]2CO)[C@@H](O)[C@@H](O)[C@@H]1O; assay: (§3) Ratio of Kcat to Km for Bacteroides thetaiotaomicron GH92 alpha-mannosidase GH92 alpha-mannosidase 3994 assessed as mannose release after 16 hrs by HPLC
[6] = substrate: O=[N+]([O-])c1ccc(O[C@H]2O[C@H](CO)[C@@H](O)[C@H](O)[C@@H]2O)cc1; assay: as §3
[7] = substrate: O=[N+]([O-])c1ccc(O[C@H]2O[C@H](CO)[C@@H](O)[C@H](O)[C@@H]2O)cc1; assay: Activity of Bacteroides thetaiotaomicron GH92 alpha-mannosidase GH92 alpha-mannosidase 3994 assessed as mannose release after 16 hrs by HPLC
[8] = substrate: O=[N+]([O-])c1ccc(O[C@H]2O[C@H](CO)[C@@H](O)[C@H](O)[C@@H]2O)cc1; assay: Ratio of Kcat to Km for Bacteroides thetaiotaomicron GH92 alpha-mannosidase GH92 alpha-mannosidase 4073 assessed as mannose release after 16 hrs by HPLC
[9] = substrate: OC[C@H]1O[C@H](O[C@H]2[C@H](O)[C@H](O)[C@@H](O)O[C@@H]2CO)[C@@H](O)[C@@H](O)[C@@H]1O; assay: (§4) Activity of Bacteroides thetaiotaomicron GH92 alpha-mannosidase GH92 alpha-mannosidase 4073 assessed as mannose release after 16 hrs by HPLC
Summary of the method: (§5)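 Yeast mannan or ovalbumin (mostly high-mannose N-glycans) at 1 mg ml−1 was incubated with recombinant IMAC-purified enzyme from E. coli. The methods give enzyme at 2 μM and the table footnote gives 1 μM. Buffer was 100 mM sodium HEPES pH 7.0 with 1 mg ml−1 BSA and 2 mM CaCl2. Aliquots were taken at 1 and 16 h and boiled 10 min. Mannose was measured by HPLC and scored by signal: >500 nC +++, 200–500 ++, <200 +.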

[10] = substrate: O=[N+]([O-])c1ccc(O[C@H]2O[C@H](CO)[C@@H](O)[C@H](O)[C@@H]2O)cc1; assay: as §4; summary of the method: as §5

B1: Glycoside hydrolase family 92 (BT_3962) (Bacteroides thetaiotaomicron), Q8A0Q9 (protein)
chain: MNKQKLLSITMTLLLGVSSIFAQKQPVDYVNPLMGTDSKISLSNGNTYPAIALPWGMNFWMPQTGKMGDGWAYTYASDKIRGFKQTHQPSPWINDYGQFSIMPMTKQLKIDQDSRASWFSHKAEKATPYYYSVYLSEYNMTTEIAPTERCAYFRFTFPEASDAYVVVDAFDRGSYVKVIPEENKIVGYTTRNSGGVPQNFRNYFVIEFDKPFTFNKVWADYHLVETHLELQSNHVGAAIGFSTKKGEQVHAKVASSFISPEQAELNLKEIGNKTFEQTKEAGRKAWNDVLGRIKVEDDDENRMRTFYSCLYRSVLFPRMFHEVNAKGETVHYSPYNGEIRPGYMFTDTGFWDTFRCLFPFVNLIYPSMGEKMQEGLLNTYLESGFFPEWASPGHRGCMVGNNSASVVADAFMKNVTKADAEKMYEGLLKGANSVHPRVSTTGRRGYEYYNKLGYVPYDVKINENAARTLEYAYDDWCIYRMGEKLGRPAEELELYKSRSQNYRNLFDPETKLMRGKNADGTFQTPFNPFKWGDAFTEGNSWHYTWSVFHDVQGLADLMGGRKMFVSMLDSVFNLPPIFDDSYYGGVIHEIREMEIANMGNYAHGNQPIQHMIYLYNYAGEPWKAQYWLREVMNRLYFATPDGYCGDEDNGQTSAWYVFTALGFYPVCPGSNEYVMGAPYFKKATITLENGKKLEISAPKNSDANRYIRSLNYNGKNYTKNYLNHFDLLKGGRLVFDMDNKPNKGRGINESDFPYSFSRDNK
[1]
  Km: 5000 µM
  kcat: 0.283 s⁻¹
[2]
  Km: 430 µM
  kcat: 13.7 s⁻¹
[3]
  kcat/Km: 56.7 M⁻¹ s⁻¹
[4]
  kcat/Km: 31700 M⁻¹ s⁻¹

B2: Alpha-1,2-mannosidase (BT_3994) (Bacteroides thetaiotaomicron), Q8A0M7 (protein)
chain: MKTPIYLLLIVCIFASCNTKQTQAEIDYTSYVNPFIGTDFTGNTYPGAQAPFGMVQLSPDNGLPGWDRISGYFYPDSTIAGFSHTHLSGTGAGDLYDISFMPVTLPYKEAEAPLGIYSKFSHDEESAYAGYYQVRLKDYHINVELTATERCGIQRYTFPKAEAAIFLNLKKAMNWDFTNDSHIEVVDSVTIQGYRYSDGWARDQRIYFRTRFSKPFDKVELDTTAIIKDKQHIGTAVIARFDFHTEEGEQILVNTAISGVSMEGAAKNLQAEVPENDFDKYLAETKANWNRQLGKIEVEGDNQDDKVNFYTALYHSMIAPTIYSDVDGAYYGPDKKVHQSDGWVNYSTFSLWDTYRAAHPLFTYTEPERVNDMVKSFIAFFEQNGRLPVWNFYGSETDMMIGYHAVPVIVDAYLKGIGNFDAEKALAACVATANLDNYRGIGLYKQLGYIPYNVTDHYNAENWSLSKTLEYAFDDYCIAEMANKMGKKEIADEFYKRSQNYKNVYNPATSFMQPRDDKGNFIKDFKADEYTPHICESNGWQYFWSVQHDIDGLIDLTGGKNRFAEKLDSMFTYHPAADEELPIFSTGMIGQYAHGNEPSHHVIYLFNAVGQQNLTQKYVAKVMNELYKNEPAGLCGNEDCGQMSAWYVFSAMGFYPVNPVSGKYEIGTPLFPEMKLHLANGKTFTVLAPKVSKENIYIQSIKVDGQPYNKTYLTHEQIMSGTTVEFEMGNTPLVEVEFEEQTQ
[5]
  kcat/Km: 0.0833 M⁻¹ s⁻¹
[6]
  kcat/Km: 433 M⁻¹ s⁻¹
[7]
  Km: 3700 µM
  kcat: 1.57 s⁻¹

B3: Alpha-1,2-mannosidase, putative (BT_4073) (Bacteroides thetaiotaomicron), Q8A0E8 (protein)
chain: MYKASANILIACSFLWLTACSSAGVVTEDLIPTDYVNPFIGASTSVGAAGVYHGLGKTFPGATTPYGMVQVSPNTITGGDNSSGYSDEHKTIEGFAFTQMSGVGWFGDLGNFLVMPTTGELQKIAGKEDGSIKGYRSSYDKATETAKAGYYSVELTDYKIKVESSATPHCGILQFTFPSNEQSRIQIDLARRVGGTSTSQYVKVLDDYTIQGWMKCTPDGGGWGNGEGNSDYTVYYYAQFSKPLSNYGFWSADIPDEWVRKRDEVVSIPYLTRISQAPVIKDKKELEGKHLGFFTEFPTKEGEQVEMKVGISFVDMEGAANNFKQEIASKNFAQVKQEASDLWNKELSRIRISGGTDDEKTVFYTSLYHTMIDPRIYTDVDGRYIGGDKKVHEQDGTFTKRTIFSGWDVFRSQFPLQAMINPRLVSDALNSLITMADQSRREYYERWELLNSYSGCMIGNPALSVLADAYMKGIRTYDVEKAYQYAVNTSAKFGNDSLGYTPEPLSISYTLEYAYADWCVAQLAKALGKEEDAKRFYEKGQAYRNMFDAEKGWFRPRNADGSWKAWPENALTEEWYGCIESNAYQQGWFVPHDVPGMVELMGGKEEVIANLTNLFDHTPSDMLWNDYYNHANEPVHFVPFLFNQLDVPWYTQKWTRYICKNAYANKVEGIVGNEDVGQMSAWYILAASGIHPSCPGNTRMEITSPVFDKVEFNLDSKYHQGKVFTIIAHNNNTNNLYIQKALLNGKEYNKCYLDFAEIAAGGTLELFMGDKPNTEWGVLSNI
[8]
  kcat/Km: 2.33 M⁻¹ s⁻¹
[9]
  Km: 270 µM
[10]
  Km: 1800 µM
  kcat: 0.0045 s⁻¹
